For assay [1], the target named is T1, Serotonin 3 (5-HT3) receptor (Rattus norvegicus, UniProt P35563+Q9JJ16).
T1 sequence (P35563 whole entry): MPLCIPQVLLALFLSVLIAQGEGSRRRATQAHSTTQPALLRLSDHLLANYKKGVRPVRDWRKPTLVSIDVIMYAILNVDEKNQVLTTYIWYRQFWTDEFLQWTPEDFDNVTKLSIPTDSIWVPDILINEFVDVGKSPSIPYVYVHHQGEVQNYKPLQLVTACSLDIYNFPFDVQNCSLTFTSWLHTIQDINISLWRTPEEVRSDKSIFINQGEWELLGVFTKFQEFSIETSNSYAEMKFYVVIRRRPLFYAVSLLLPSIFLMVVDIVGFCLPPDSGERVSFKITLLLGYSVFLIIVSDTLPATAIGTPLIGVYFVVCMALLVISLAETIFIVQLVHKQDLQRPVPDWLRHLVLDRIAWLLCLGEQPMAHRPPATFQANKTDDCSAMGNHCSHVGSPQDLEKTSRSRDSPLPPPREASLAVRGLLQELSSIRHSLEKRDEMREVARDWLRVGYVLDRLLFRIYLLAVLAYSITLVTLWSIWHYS
T1 sequence (Q9JJ16 whole entry): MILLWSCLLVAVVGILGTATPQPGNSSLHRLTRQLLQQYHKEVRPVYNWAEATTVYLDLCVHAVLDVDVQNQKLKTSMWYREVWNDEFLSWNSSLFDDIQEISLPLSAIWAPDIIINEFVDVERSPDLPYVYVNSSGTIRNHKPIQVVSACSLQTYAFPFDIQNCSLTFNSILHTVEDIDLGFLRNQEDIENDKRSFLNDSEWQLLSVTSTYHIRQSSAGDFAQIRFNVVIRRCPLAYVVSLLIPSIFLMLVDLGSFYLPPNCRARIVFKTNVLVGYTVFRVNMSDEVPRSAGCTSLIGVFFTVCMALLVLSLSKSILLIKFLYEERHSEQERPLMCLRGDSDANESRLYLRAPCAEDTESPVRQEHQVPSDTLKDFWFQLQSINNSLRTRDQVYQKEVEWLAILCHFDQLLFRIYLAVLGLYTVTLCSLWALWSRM
Briefly: Binding affinity against radioligand [3H]quipazine labeled 5-hydroxytryptamine 3 receptor sites in neuroblastoma-glioma (NG108-15) cells.

Assay [2] concerns the target Serotonin 3 (5-HT3) receptor (Rattus norvegicus) (UniProt P35563+Q9JJ16). Nature of the assay: In vivo inhibitory concentration after 5 minutes against 5-hydroxytryptamine 3 receptor induced bradycardia [bezold-jarisch (B-J) reflex test] in rat by intravenous administration. Type of assay: functional, organism-based. An outline of the steps: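 Compounds given iv. The 5-HT-induced bradycardia (Bezold–Jarisch reflex) was measured at 5 min. ED50 is the dose reducing the bradycardia by 50%, from four determinations.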

Assay [3] deals with Canis familiaris. Nature of the assay: Mean percentage increase emetic latency in dog after an intravenous administration of 0.3 mg/kg of drug (when dogs did not vomit,360min). The class given is functional, Canis lupus familiaris. An outline of the steps: (§1)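 Adult male fasted beagles (9–15 kg) received drug 30 min (iv) or 60 min (po) before cisplatin 3 mg/kg iv, dissolved by sonication in saline. Dogs were then observed 6 h, with emesis defined as productive regurgitation. Episode counts and latency were compared with controls (n = 7), using 2–4 dogs per dose. Dogs that never vomited were assigned 360 min latency.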

For assay [4], the system named is Canis familiaris. Nature of the assay: Mean percentage increase emetic latency in dog after an peroral administration of 0.1 mg/kg of drug. Type of assay: functional, Canis lupus familiaris. Conditions: route oral. An outline of the steps:
as §1

The test system of assay [5] is Canis familiaris. Nature of the assay: Mean percentage reduction due to cisplatin-induced emetic episodes in dog after an intravenous administration of 0.03 mg/kg of drug. Type of assay: functional, Canis lupus familiaris. An outline of the steps:
as §1

Assay [6] concerns Canis familiaris. Nature of the assay: Mean percentage reduction due to cisplatin-induced emetic episodes in dog after an intravenous administration of 0.3 mg/kg of drug. Type of assay: functional, Canis lupus familiaris. A digest of the protocol:
(§2)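 Adult male fasted beagle dogs (9-15 kg) received test drug iv 30 min before cisplatin (3 mg/kg, iv, in saline) and were monitored for 6 h. Episodes were counted as productive regurgitation of stomach contents. Percent reduction is versus the control group (n = 7); n = 2-4 dogs per dose.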

For assay [7], the system named is Canis familiaris. Briefly: Mean percentage increase emetic latency in dog after an intravenous administration of 0.1 mg/kg of drug. Type of assay: functional, Canis lupus familiaris. An outline of the steps:
(§3)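 Adult male fasted beagle dogs (9-15 kg), fed on the day of the experiment; test drug given iv 30 min before cisplatin (3 mg/kg, iv, dissolved by sonication in saline). Dogs were monitored for 6 h. Emesis was defined as productive regurgitation of stomach contents.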

In assay [8] the test system is Canis familiaris. Briefly: Mean percentage reduction due to cisplatin-induced emetic episodes in dog after an peroral administration of 1.0 mg/kg of drug. Type of assay: functional, Canis lupus familiaris. The conditions noted are these: route oral. An outline of the steps: as §1
Assay [9] has as its system Canis familiaris. Briefly: Mean percentage reduction due to cisplatin-induced emetic episodes in dog after an peroral administration of 0.1 mg/kg of drug. Type of assay: functional, Canis lupus familiaris. Conditions: route oral. A digest of the protocol: as §1
The subject of assay [10] is Canis familiaris. Nature of the assay: Mean percentage increase emetic latency in dog after an intravenous administration of 0.01 mg/kg of drug. The class given is functional, Canis lupus familiaris. A digest of the protocol: as §1
The subject of assay [11] is Canis familiaris. Nature of the assay: Mean percentage increase emetic latency in dog after an intravenous administration of 0.03 mg/kg of drug. Type of assay: functional, Canis lupus familiaris. A digest of the protocol:
as §1

Assay [12] relates to Canis familiaris. Briefly: Mean percentage increase emetic latency in dog after an peroral administration of 1.0 mg/kg of drug. The class given is functional, Canis lupus familiaris. The conditions noted are these: route oral. A digest of the protocol:
as §1

Assay [13] deals with Canis familiaris. Nature of the assay: Mean percentage reduction due to cisplatin-induced emetic episodes in dog after an intravenous administration of 0.01 mg/kg of drug. Type of assay: functional, Canis lupus familiaris. A digest of the protocol:
as §1

The test system of assay [14] is Canis familiaris. Briefly: Mean percentage reduction due to cisplatin-induced emetic episodes in dog after an intravenous administration of 0.1 mg/kg of drug. The class given is functional, Canis lupus familiaris. A digest of the protocol: as §2
Assay [15] relates to Canis familiaris. Briefly: Mean percentage increase emetic latency in dog after an intravenous administration of 0.3 mg/kg of drug. The class given is functional, Canis lupus familiaris. A digest of the protocol: as §3
For assay [16], the system named is Canis familiaris. Briefly: Mean percentage reduction due to cisplatin-induced emetic episodes in dog after an intravenous administration of 1 mg/kg of drug. The class given is functional, Canis lupus familiaris. An outline of the steps:
as §2

The subject of assay [17] is Canis familiaris. Nature of the assay: Mean percentage increase emetic latency in dog after an intravenous administration of 1 mg/kg of drug (when dogs did not vomit, 360 min). Type of assay: functional, Canis lupus familiaris. An outline of the steps: as §3

This note sets out measurements from ChEMBL document CHEMBL1126609, “5-HT3 receptor antagonists. 2. 4-Hydroxy-3-quinolinecarboxylic acid derivatives” (J Med Chem, 1993).

Turning to `CCCCn1c(=O)c(C(=O)OC2CC3CCC(C2)N3C)c(O)c2ccccc21` (stereo not drawn), the Ki – broadly, the equilibrium dissociation constant of an inhibitor or competing ligand from its target – in [1] is over 100 nM.

In [1], `CN1C2CCC1CC(OC(=O)c1c(O)c3cccnc3n(-c3ccccc3)c1=O)C2` (stereo not drawn) yielded a Ki of over 100 nM.

Consider `CN1C2CCC1CC(NC(=O)c1c(O)c3ccccc3n(-c3ccccc3)c1=O)C2` (stereo not drawn), for which the Ki in assay [1] was determined as 1.4 nM. Also, the ED50 (usually the dose at which the effect has come halfway, by size or by number of responders) in assay [2] is 0.073 mg/kg.

The molecule `Cc1nc2ccccc2c(O)c1C(=O)NC1CC2CCC(C1)N2C` (stereo not drawn) registered a Ki in [1] of 7.2 nM. In assay [2], the ED50 is 0.015 mg/kg.

In assay [1], `CN1C2CCC1CC(NC(=O)c1c(O)c3ccccc3[nH]c1=O)C2` (stereo not drawn) yielded a Ki of 7.6 nM.

In [1], `O=C(NC1CCN2CCCC1C2)c1cnc2ccccc2c1O` (stereo not drawn) returned a Ki of 18 nM.

On to `CN1C2CCC1CC(NC(=O)c1cnc3ccccc3c1O)C2` (stereo in doubt; 6f), for which the Increase is recorded as over 284% with Canis familiaris [3]; 32% in the assay on Canis familiaris [4]; 116% in the assay with Canis familiaris [7]; 88% with Canis familiaris [8]; 14% in the assay with Canis familiaris [10]; 23% in the assay with Canis familiaris [11]. In addition, the Increase in the assay with Canis familiaris [12] is given as 142%. Further, the Reduction in the assay on Canis familiaris [5] is reported as 54%; in the assay with Canis familiaris [6] it was 100%; with Canis familiaris [9], 64%; in the assay with Canis familiaris [13], 44%; in the assay on Canis familiaris [14] it was 80%. This molecule also yielded a Ki in assay [1] of 1.5 nM.

`Cc1ccc2c(O)c(C(=O)NC3CC4CCC(C3)N4C)cnc2n1` (stereo not drawn): the Ki in assay [1] is over 100 nM.

Consider `CN1C2CCC1CC(OC(=O)c1cnc3ccccc3c1O)C2` (stereo not drawn), for which the affinity in [1] corresponds to a Ki of 6.1 nM. This molecule returned a median effective dose (ED50) in [2] of 0.0017 mg/kg.

`CN1C2CCC1CC(NC(=O)c1c(O)c3cccnc3n(-c3ccccc3)c1=O)C2` (stereo not drawn) gave a Ki in assay [1] of 14 nM.

With `CN1C2CCCC1CC(NC(=O)c1cnc3ccccc3c1O)C2` (stereo not drawn), the affinity in assay [1] corresponds to a Ki of 30 nM.

For `Cc1ccc2c(O)c(C(=O)OC3CC4CCC(C3)N4C)cnc2n1` (stereo not drawn), in [1], the Ki is over 100 nM.

In assay [1], `CCCCn1c(=O)c(C(=O)OC2CC3CCC(C2)N3C)c(O)c2cccnc21` (stereo not drawn) displayed a Ki of over 100 nM.

On to `CN1C2CCC1CC(NC(=O)c1cnc3ccccc3c1N)C2` (stereo not drawn), for which, in [1], the Ki was over 100 nM.

Consider `CN1C2CCC1CC(OC(=O)c1cnc3ccccc3c1)C2` (stereo not drawn), for which, in assay [1], the affinity, expressed as Ki, was 66.9 nM. Also, the 50% effect level in assay [2] (ED50) was put at a dose of 0.37 mg/kg.

Take `CN1C2CCC1CC(NC(=O)c1c(O)nc3ccccc3c1O)C2` (stereo not drawn): in [2], it took a dose of 0.22 mg/kg to reach the 50% effect level (ED50).

Regarding `CN1C2CCCC1CC(NC(=O)c1nn(C)c3ccccc13)C2` (stereo not drawn), it took a dose of 0.019 mg/kg to reach the 50% effect level in assay [2] (ED50).

The molecule `Cc1nc2ccccc2c(O)c1C(=O)OC1CC2CCC(C1)N2C` (stereo not drawn) yielded a Ki in assay [1] of 58 nM.

As to `CN1C2CCC1CC(NC(=O)c1cnc3ccccc3c1)C2` (stereo not drawn), the Ki in assay [1] was over 100 nM.

In assay [1], `CCCCn1c(=O)c(C(=O)NC2CC3CCC(C2)N3C)c(O)c2cccnc21` (stereo not drawn) had a Ki of 6.4 nM. The same molecule yielded an ED50 in assay [2] of over 0.1 mg/kg.

`CN1C2CCC1CC(NC(=O)c1cnc3ccccc3c1O)C2` (stereo in doubt; 6h): the Ki in [1] was found to be 100 nM.

In [1], `CCCCn1c(=O)c(C(=O)NC2CC3CCC(C2)N3C)c(O)c2ccccc21` (stereo not drawn) showed a Ki of 0.48 nM. The molecule also came in with an ED50 in assay [2] of 0.29 mg/kg.

Turning to `Cc1nccn1CC1CCc2c(c3ccccc3n2C)C1=O` (stereo not drawn) [ONDANSETRON], the figures for the Reduction in the assay with Canis familiaris [6], with Canis familiaris [16] and in the assay with Canis familiaris [14] were 61%, 100% and 18%, respectively. Also, the results for the Increase in the assay on Canis familiaris [15], in the assay with Canis familiaris [7] and in the assay on Canis familiaris [17] were 115%, 33% and over 284%, respectively. In assay [2], this molecule returned an ED50 of 0.021 mg/kg.

In [1], `CN1C2CCC1CC(NC(=O)c1cnc3ccccc3c1Cl)C2` (stereo not drawn) gave a Ki of 85 nM.
